The target of test [1] is T1, Dipeptidyl peptidase 4 (Homo sapiens, UniProt P27487). As to the kind of experiment: Percent inhibition against human dipeptidylpeptidase 4 at 33 uM concentration.
Target sequence in this assay (P27487 whole entry, looked up): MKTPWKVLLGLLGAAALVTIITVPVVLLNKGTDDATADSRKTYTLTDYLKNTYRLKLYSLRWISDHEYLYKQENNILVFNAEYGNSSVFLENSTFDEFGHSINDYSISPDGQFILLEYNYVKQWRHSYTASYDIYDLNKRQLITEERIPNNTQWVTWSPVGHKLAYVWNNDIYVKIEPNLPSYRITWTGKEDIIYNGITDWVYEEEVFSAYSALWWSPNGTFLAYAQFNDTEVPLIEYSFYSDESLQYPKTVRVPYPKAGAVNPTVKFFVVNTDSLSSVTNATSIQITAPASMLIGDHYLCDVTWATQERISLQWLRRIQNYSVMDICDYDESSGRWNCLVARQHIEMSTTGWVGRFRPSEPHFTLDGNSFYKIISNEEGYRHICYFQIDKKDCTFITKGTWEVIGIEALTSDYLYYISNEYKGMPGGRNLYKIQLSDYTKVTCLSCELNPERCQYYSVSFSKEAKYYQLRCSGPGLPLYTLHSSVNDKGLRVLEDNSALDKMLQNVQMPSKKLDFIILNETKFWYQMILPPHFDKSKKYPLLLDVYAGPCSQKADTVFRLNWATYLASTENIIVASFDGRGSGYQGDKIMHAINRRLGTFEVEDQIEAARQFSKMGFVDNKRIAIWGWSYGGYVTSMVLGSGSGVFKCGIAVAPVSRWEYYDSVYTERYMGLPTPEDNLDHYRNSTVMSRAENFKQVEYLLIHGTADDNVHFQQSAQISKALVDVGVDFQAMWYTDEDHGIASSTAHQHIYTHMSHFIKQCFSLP
A further test deals with T2, Prolyl endopeptidase FAP (Homo sapiens, UniProt Q12884).
T2 sequence (Q12884 whole entry): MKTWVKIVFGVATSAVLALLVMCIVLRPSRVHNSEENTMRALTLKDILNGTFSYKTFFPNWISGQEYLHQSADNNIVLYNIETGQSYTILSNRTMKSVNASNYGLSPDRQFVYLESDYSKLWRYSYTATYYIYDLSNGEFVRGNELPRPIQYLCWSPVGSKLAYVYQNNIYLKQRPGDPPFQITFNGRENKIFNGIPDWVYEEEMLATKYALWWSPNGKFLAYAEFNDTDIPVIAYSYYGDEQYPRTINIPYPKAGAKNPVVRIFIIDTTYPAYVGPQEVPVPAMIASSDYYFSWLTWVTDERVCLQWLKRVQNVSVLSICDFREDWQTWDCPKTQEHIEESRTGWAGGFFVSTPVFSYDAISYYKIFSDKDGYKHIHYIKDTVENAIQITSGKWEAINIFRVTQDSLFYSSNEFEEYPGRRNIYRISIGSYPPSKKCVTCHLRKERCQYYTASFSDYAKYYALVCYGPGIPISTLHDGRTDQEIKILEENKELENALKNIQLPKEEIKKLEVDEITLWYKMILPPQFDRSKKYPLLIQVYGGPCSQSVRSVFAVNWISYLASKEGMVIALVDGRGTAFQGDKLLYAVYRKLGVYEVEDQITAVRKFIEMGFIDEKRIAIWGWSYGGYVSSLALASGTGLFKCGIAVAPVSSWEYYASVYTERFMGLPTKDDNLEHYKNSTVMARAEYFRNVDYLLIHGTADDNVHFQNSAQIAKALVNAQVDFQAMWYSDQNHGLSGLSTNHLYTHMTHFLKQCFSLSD
Briefly: Inhibitory concentration against human fibroblast activation protein alpha; ni = no inhibition at 33 uM concentration.

In a further test the target is Dipeptidyl peptidase 2 (Homo sapiens, UniProt Q9UHL4). As to the kind of experiment: Inhibitory concentration against human dipeptidylpeptidase 7.
The target in another test is Dipeptidyl peptidase 8 (Homo sapiens, UniProt Q6V1X1). As to the kind of experiment: Inhibitory concentration against human dipeptidylpeptidase 8 using FP-TAMRA incubated for 30 min; ni = no inhibition at 20 uM concentration. The method, boiled down: (§1)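 DPP8 and DPP9 from MDA-MB-435 cell lysate. Compounds dissolved in 50% DMSO/50 mM glycine buffer pH 2.5 (final DMSO 1% v/v), serially diluted into lysate, FP-TAMRA activity-based probe labeling, 30 min, quenched with loading buffer. Labeled enzyme resolved by SDS–PAGE, TAMRA fluorescence read by flatbed gel scanner. Duplicates; activity as % of enzyme-alone control, IC50 from Hill fit.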
Sequence of Dipeptidyl peptidase 8 (Q6V1X1 whole entry): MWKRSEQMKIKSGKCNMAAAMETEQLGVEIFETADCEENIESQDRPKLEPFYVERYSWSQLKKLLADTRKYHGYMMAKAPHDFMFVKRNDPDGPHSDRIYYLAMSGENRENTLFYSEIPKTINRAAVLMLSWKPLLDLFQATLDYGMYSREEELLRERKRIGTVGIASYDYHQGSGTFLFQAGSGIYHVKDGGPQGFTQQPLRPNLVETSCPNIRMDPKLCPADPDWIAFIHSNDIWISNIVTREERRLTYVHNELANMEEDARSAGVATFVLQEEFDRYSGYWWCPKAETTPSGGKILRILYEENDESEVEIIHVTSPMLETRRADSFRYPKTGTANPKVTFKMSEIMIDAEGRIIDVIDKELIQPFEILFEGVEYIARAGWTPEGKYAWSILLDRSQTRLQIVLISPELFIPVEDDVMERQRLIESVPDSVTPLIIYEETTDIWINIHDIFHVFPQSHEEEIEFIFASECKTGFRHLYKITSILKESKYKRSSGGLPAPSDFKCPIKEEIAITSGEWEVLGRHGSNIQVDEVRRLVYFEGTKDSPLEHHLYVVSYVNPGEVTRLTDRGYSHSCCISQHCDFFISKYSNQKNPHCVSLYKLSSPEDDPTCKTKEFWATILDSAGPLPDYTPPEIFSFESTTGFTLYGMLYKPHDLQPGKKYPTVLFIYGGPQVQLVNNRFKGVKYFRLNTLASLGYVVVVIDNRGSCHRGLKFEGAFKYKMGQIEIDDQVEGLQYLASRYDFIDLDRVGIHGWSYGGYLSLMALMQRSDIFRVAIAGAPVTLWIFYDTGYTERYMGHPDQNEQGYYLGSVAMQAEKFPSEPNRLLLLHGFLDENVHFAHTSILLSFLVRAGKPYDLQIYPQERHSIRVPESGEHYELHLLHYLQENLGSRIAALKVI

Test [2] has as its target T3, Dipeptidyl peptidase 9 (Homo sapiens, UniProt Q86TI2). Briefly: Inhibitory concentration against human dipeptidylpeptidase 9 using FP-TAMRA incubated for 30 min; ni = no inhibition at 20 uM concentration. The method, boiled down: as §1
Target sequence in this assay (Q86TI2 whole entry): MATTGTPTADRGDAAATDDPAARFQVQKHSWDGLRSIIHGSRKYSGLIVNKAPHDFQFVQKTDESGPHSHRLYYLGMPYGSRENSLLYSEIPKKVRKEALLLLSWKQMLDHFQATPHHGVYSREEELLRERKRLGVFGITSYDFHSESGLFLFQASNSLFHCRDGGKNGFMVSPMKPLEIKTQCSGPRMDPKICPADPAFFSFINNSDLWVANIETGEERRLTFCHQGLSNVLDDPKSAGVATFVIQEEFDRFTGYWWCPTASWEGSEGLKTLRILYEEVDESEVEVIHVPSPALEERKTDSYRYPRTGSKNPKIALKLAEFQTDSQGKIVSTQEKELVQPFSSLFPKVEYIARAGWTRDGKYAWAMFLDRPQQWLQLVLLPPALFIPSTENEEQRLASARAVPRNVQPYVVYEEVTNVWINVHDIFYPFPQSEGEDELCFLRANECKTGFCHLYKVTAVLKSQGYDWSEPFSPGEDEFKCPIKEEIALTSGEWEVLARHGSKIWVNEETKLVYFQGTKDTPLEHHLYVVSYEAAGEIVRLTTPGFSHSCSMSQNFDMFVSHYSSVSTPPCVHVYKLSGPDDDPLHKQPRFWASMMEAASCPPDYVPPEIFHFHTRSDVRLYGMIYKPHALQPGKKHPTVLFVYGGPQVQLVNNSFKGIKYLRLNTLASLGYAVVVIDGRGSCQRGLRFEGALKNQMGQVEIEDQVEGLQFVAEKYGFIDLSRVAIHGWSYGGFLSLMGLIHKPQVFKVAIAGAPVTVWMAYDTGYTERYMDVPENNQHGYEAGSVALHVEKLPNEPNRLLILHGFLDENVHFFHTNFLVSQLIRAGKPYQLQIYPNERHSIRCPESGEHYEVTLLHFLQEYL
In test [3] the target is T1, Dipeptidyl peptidase 4.
Target sequence in this assay (P27487 whole entry): as the sequence (P27487 whole entry, looked up) above
Test [4] concerns the target T1, Dipeptidyl peptidase 4. As to the kind of experiment: Inhibitory concentration against human dipeptidylpeptidase 4.
Target sequence in this assay (P27487 whole entry): as the sequence (P27487 whole entry, looked up) above
The target of test [5] is T3, Dipeptidyl peptidase 9. Briefly: Percentage inhibition against human dipeptidylpeptidase 9 using FP-TAMRA incubated for 30 min at 20 uM concentration. The method, boiled down: as §1
Target sequence in this assay (Q86TI2 2-863 limits assumed): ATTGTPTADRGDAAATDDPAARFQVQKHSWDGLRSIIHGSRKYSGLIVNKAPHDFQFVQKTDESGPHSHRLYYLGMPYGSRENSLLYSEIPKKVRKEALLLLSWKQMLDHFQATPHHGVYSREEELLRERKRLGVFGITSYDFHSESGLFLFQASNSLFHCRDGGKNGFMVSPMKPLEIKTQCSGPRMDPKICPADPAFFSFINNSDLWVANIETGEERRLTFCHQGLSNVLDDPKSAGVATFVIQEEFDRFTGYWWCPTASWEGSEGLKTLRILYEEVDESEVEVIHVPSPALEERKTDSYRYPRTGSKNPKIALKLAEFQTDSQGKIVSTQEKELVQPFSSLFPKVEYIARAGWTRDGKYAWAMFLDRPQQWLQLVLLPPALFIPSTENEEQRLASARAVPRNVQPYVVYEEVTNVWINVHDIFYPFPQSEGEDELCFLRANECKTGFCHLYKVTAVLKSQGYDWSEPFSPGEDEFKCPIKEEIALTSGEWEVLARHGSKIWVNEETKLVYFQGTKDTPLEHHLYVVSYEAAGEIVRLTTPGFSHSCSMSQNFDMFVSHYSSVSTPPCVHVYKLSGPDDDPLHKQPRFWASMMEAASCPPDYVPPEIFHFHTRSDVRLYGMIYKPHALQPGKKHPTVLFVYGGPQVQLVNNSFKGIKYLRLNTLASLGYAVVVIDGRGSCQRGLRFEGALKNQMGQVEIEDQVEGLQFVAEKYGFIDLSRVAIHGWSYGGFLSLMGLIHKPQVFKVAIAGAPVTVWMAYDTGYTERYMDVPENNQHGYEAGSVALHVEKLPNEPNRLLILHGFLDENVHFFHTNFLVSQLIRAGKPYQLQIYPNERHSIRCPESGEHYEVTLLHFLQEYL

Our source for the inhibition and IC50 values is ChEMBL document CHEMBL1141052, “Boro-norleucine as a P1 residue for the design of selective and potent DPP7 inhibitors” (Bioorg Med Chem Lett, 2005).

As usually defined, the inhibition is the change of the read-out against control, counted positive when it falls. Low values mean a weak effect, high ones a strong effect. One may read the IC50 as the concentration needed to halve the response being measured. A low value points to inhibition by little substance.

`CCCCCNC(=O)[C@@H](N)CCCC` gave an inhibition at Dipeptidyl peptidase 4 [1] of 35%. Moreover, the IC50 entry was “No inhibition” at Prolyl endopeptidase FAP, 5500 nM against Dipeptidyl peptidase 2, “No inhibition” against Dipeptidyl peptidase 8 and “No inhibition” on Dipeptidyl peptidase 9 [2].
With `CC(C)[C@H](N)C(=O)N[C@@H](C)B(O)O`, at Dipeptidyl peptidase 2, half-maximal inhibition (IC50) was put at 160 nM.
For `CCCC[C@@H](NC(=O)[C@@H](N)CCCCN)B(O)O`, the results for the IC50 entry on Prolyl endopeptidase FAP, at Dipeptidyl peptidase 2 and against Dipeptidyl peptidase 4 [3] were “No inhibition”, 3.7 nM and “Not Active”, respectively.
Regarding `CCCC[C@@H](NC(=O)[C@@H](N)CCC)B(O)O`, the results for the half-inhibitory concentration (IC50) result against Prolyl endopeptidase FAP, against Dipeptidyl peptidase 4 [4] and against Dipeptidyl peptidase 2 were “No inhibition”, 810 nM and 71 nM, respectively.
Take `CCCC[C@H](N)C(=O)N1CCC[C@@H]1B(O)O`: the IC50 against Dipeptidyl peptidase 4 [4] was 4.5 nM; against Dipeptidyl peptidase 2, 2 nM.
As for `CCCC[C@@H](NC(=O)[C@@H](N)CN)B(O)O`, the IC50 entry on Prolyl endopeptidase FAP is “No inhibition”; against Dipeptidyl peptidase 4 [4], 2000 nM; on Dipeptidyl peptidase 2, 8.2 nM; against Dipeptidyl peptidase 8, “No inhibition”.
For the compound `CCCC[C@@H](NC(=O)[C@@H](N)CCCN)B(O)O`, the IC50 entry on Prolyl endopeptidase FAP is “No inhibition”; on Dipeptidyl peptidase 4 [4], 1200 nM; on Dipeptidyl peptidase 2 it was 4.7 nM.
Take `CCCCCNC(=O)[C@@H](N)CCN`: the IC50 result against Prolyl endopeptidase FAP was “No inhibition”; on Dipeptidyl peptidase 2 it was 2600 nM; on Dipeptidyl peptidase 8, “No inhibition”; at Dipeptidyl peptidase 9 [2], “No inhibition”; on Dipeptidyl peptidase 4 [3], “Not Active”.
In turn, `CCCC[C@@H](NC(=O)[C@H](C)N)B(O)O` gave an inhibition against Dipeptidyl peptidase 9 [5] of 40%. Also, the values for the 50% inhibitory concentration (IC50) result against Prolyl endopeptidase FAP, against Dipeptidyl peptidase 2 and on Dipeptidyl peptidase 4 [3] were “No inhibition”, 220 nM and “Not Active”, respectively.
For `NCC[C@H](N)C(=O)N1CCC[C@@H]1B(O)O`, the IC50 was 15 nM against Dipeptidyl peptidase 4 [4] and 0.72 nM at Dipeptidyl peptidase 2.
For `CCCC[C@@H](NC(=O)[C@@H](N)CCCC)B(O)O`, the IC50 entry was “No inhibition” against Prolyl endopeptidase FAP, 370 nM at Dipeptidyl peptidase 4 [4] and 18 nM on Dipeptidyl peptidase 2.
For the compound `CCCC[C@@H](NC(=O)[C@@H](N)C(C)C)B(O)O`, the IC50 result was “No inhibition” on Prolyl endopeptidase FAP, 17000 nM against Dipeptidyl peptidase 4 [4] and 40 nM against Dipeptidyl peptidase 2.
`CCCC[C@@H](NC(=O)[C@@H](N)CCN)B(O)O` yielded an inhibition against Dipeptidyl peptidase 4 [1] of 40%. Further, the results for the IC50 entry on Prolyl endopeptidase FAP and at Dipeptidyl peptidase 2 were “No inhibition” and 0.48 nM, respectively.
As for `CCCC[C@@H](NC(=O)[C@@H](N)CC)B(O)O`, the results for the IC50 result against Prolyl endopeptidase FAP, against Dipeptidyl peptidase 4 [4] and on Dipeptidyl peptidase 2 were “No inhibition”, 32000 nM and 49 nM, respectively.
The compound `CCCC[C@@H](NC(=O)[C@@H]1CCCN1)B(O)O` showed an inhibition against Dipeptidyl peptidase 9 [5] of 35%. The IC50 result on Prolyl endopeptidase FAP was “No inhibition”; at Dipeptidyl peptidase 2, 890 nM; against Dipeptidyl peptidase 8, “No inhibition”; at Dipeptidyl peptidase 4 [3] it was “Not Active”.
